In ChEMBL document CHEMBL4196160, “Structure-Guided Design and Procognitive Assessment of a Potent and Selective Phosphodiesterase 2A Inhibitor” (ACS Med Chem Lett, 2018):
Activity calls are given as the source filed them. The calls are words filed in the database; no cut-off is given here.

Experiments:
[1] = Selectivity ratio of IC50 for human GST-tagged PDE1A expressed in insect cells to IC50 for rhesus monkey brain PDE2A3 expressed in human AD293 cells
[2] = Selectivity ratio of IC50 for human GST-tagged PDE5A1 expressed in insect cells to IC50 for rhesus monkey brain PDE2A3 expressed in human AD293 cells
[3] = Selectivity ratio of IC50 for human GST-tagged PDE4A1A expressed in insect cells to IC50 for rhesus monkey brain PDE2A3 expressed in human AD293 cells
[4] = Selectivity ratio of IC50 for human GST-tagged PDE9A2 expressed in insect cells to IC50 for rhesus monkey brain PDE2A3 expressed in human AD293 cells
[5] = Selectivity ratio of IC50 for human GST-tagged PDE11A4 expressed in insect cells to IC50 for rhesus monkey brain PDE2A3 expressed in human AD293 cells
[6] = Selectivity ratio of IC50 for human GST-tagged PDE2A1 expressed in insect cells to IC50 for rhesus monkey brain PDE2A3 expressed in human AD293 cells
[7] = Lipophilicity, log D of the compound by HPLC method; assay type: physicochemical
[8] = Inhibition of rhesus monkey brain PDE2A3 expressed in human AD293 cells using FAM-labeled cAMP/cGMP as substrate incubated for 60 mins measured after 1 hr by IMAP based fluorescence polarization assay
P-gp [9] = test: Substrate activity at rat P-gp assessed as efflux ratio; assay type: ADME; conditions: not told
[10] = Selectivity ratio of IC50 for human GST-tagged PDE3A expressed in insect cells to IC50 for rhesus monkey brain PDE2A3 expressed in human AD293 cells
[11] = Selectivity ratio of IC50 for human GST-tagged PDE7A expressed in insect cells to IC50 for rhesus monkey brain PDE2A3 expressed in human AD293 cells
[12] = Selectivity ratio of IC50 for human GST-tagged PDE10A2 expressed in insect cells to IC50 for rhesus monkey brain PDE2A3 expressed in human AD293 cells
[13] = Selectivity ratio of IC50 for human GST-tagged PDE8A1 expressed in insect cells to IC50 for rhesus monkey brain PDE2A3 expressed in human AD293 cells
P-gp [14] = test: Substrate activity at human P-gp assessed as efflux ratio; assay type: ADME; conditions: not told
[15] = Selectivity ratio of IC50 for human GST-tagged PDE6C expressed in insect cells to IC50 for rhesus monkey brain PDE2A3 expressed in human AD293 cells
[16] = Protein binding in rhesus monkey plasma; assay type: ADME, cell-free, Macaca mulatta; conditions: read-out: PPB (converted)
[17] = Half life in rat; assay type: ADME, organism-based; conditions: in vivo
[18] = Oral bioavailability in rat; assay type: ADME, organism-based; conditions: in vivo
[19] = Inhibition of CYP450 (unknown origin); assay type: ADME, Homo sapiens
[20] = Half life in rhesus monkey; assay type: ADME, organism-based, Macaca mulatta; conditions: in vivo
P-gp [21] = test: Substrate activity at P-gp (unknown origin) assessed as apparent permeability; assay type: ADME; conditions: human, not told
[22] = Clearance in rat; assay type: ADME, organism-based; conditions: in vivo
Rattus norvegicus [23] = test: Reversal of scopolamine-induced cognitive impairment in Wistar Hannover rat assessed as improvement in episodic memory at 0.1 to 1 mg/kg, po administered 30 mins prior to testing by novel object recognition test; assay type: functional, organism-based
In short: (§1)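 Rats given vehicle or scopolamine, then exposed to two identical objects; one hour later exposed to one familiar and one novel object. Recognition memory scored as time spent exploring the novel versus the familiar object. Donepezil served as positive control.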

Rhesus monkey [24] = test: Reversal of scopolamine-induced cognitive impairment in rhesus monkey assessed increase in novel object retrieval at 1 mg/kg administered orally 4 hrs prior to testing by novel object recognition test; assay type: functional, organism-based; conditions: Macaca mulatta
In short: (§2)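 Rhesus monkeys impaired with scopolamine performed an object retrieval task. A food item was placed deep inside a clear box whose single open side was out of direct view. Each attempt was scored correct if the food was retrieved without touching a closed side. Read-out was percentage correct versus scopolamine alone, with donepezil as positive control.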

[25] = Clearance in rhesus monkey; assay type: ADME, organism-based, Macaca mulatta; conditions: in vivo
[26] = Protein binding in rat plasma; assay type: ADME, cell-free; conditions: read-out: PPB (converted)
[27] = Volume of distribution at steady state in rhesus monkey; assay type: ADME, organism-based, Macaca mulatta; conditions: in vivo, read-out: Vdss
[28] = Oral bioavailability in rhesus monkey; assay type: ADME, organism-based, Macaca mulatta; conditions: in vivo
Rattus norvegicus [29] = test: Increase in cGMP levels in rat brain cytosolic fraction of cortical tissue at 3 to 30 mg/kg, po measured after 30 mins by ELISA; assay type: functional, organism-based
In short: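 Rats dosed orally at 3, 10 or 30 mg/kg; brain tissue harvested 30 min after dosing and frozen; cortical cGMP measured and compared with controls.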

[30] = Intrinsic clearance in human liver microsomes; assay type: ADME, microsome; conditions: read-out: CLH
Rhesus monkey [31] = test: Reversal of scopolamine-induced cognitive impairment in rhesus monkey assessed increase in novel object retrieval administered orally 4 hrs prior to testing by novel object recognition test; assay type: functional, organism-based; conditions: Macaca mulatta; in short: as §2
[32] = Volume of distribution at steady state in rat; assay type: ADME, organism-based; conditions: in vivo, read-out: Vdss
Rattus norvegicus [33] = test: Reversal of scopolamine-induced cognitive impairment in Wistar Hannover rat assessed as improvement in episodic memory at 1.8 mg/kg, ip administered 30 mins prior to testing by novel object recognition test; assay type: functional, organism-based; in short: as §1
Rhesus monkey [34] = test: Reversal of scopolamine-induced cognitive impairment in rhesus monkey assessed increase in novel object retrieval at 0.3 mg/kg by novel object recognition test; assay type: functional, organism-based; conditions: Macaca mulatta; in short: as §2

Structure (SMILES) | Ratio IC50 [1] | Ratio IC50 [2] | Ratio IC50 [3] | Ratio IC50 [4] | Ratio IC50 [5] | Ratio IC50 [6] | logD [7] | IC50 [8] | efflux ratio (P-gp [9]) | Ratio IC50 [10] | Ratio IC50 [11] | Ratio IC50 [12] | Ratio IC50 [13] | efflux ratio (P-gp [14]) | Ratio IC50 [15] | also measured
C[C@@H](c1ccc(C(F)(F)F)cc1)n1nc(CC(F)(F)F)c2c(=O)[nH]c(O)nc21 | > 12000 | > 12000 | > 12000 | > 12000 | > 12000 | > 12000 | 1.8 | 0.96 nM | 19 | > 12000 | > 12000 | > 12000 | > 12000 | 4.8 | > 12000 | –
C[C@@H](c1ccc(C(F)(F)F)cc1)n1nc(CF)c2c(=O)[nH]c(O)nc21 | – | – | – | – | – | – | – | 2 nM | – | – | – | – | – | – | – | –
Cc1nc2c(c(CO)nn2[C@@H](C)c2ccc(C(F)(F)F)c(F)c2)c(=O)[nH]1 | – | – | – | 950 | – | – | – | 1.3 nM | – | – | – | – | – | – | – | –
Cc1nc2c(c(C)nn2[C@@H](C)c2ccc(C(F)(F)F)cc2)c(=O)[nH]1 | 0 to 100 | 101 to 500 | 101 to 500 | 4 | 101 to 500 | – | 2.7 | 23 nM | – | 0 to 100 | > 500 | 101 to 500 | > 500 | – | > 500 | –
Cc1nc2c(c(CO)nn2[C@H](c2ccc(C(F)(F)F)cc2)C(C)(C)C)c(=O)[nH]1 | – | – | – | – | – | – | – | 9 nM | – | – | – | – | – | – | – | –
Cc1nc2c(c(CO)nn2[C@@H](C)c2ccc(C(F)(F)F)cc2)c(=O)[nH]1 | > 500 | > 500 | > 500 | 315 | > 500 | > 500 | 2.2 to 2.7 | 2 nM | 3 | > 500 | > 500 | > 500 | > 500 | 1 | > 500 | fraction unbound [16]: 0.1; half-life [17]: 2.9 h; bioavailability [18]: 84%; IC50 [19]: > 50000 nM; half-life [20]: 5.2 h; Papp (P-gp [21]): 37 ×10⁻⁶ cm/s; clearance [22]: 5.6 mL/min/kg; Activity (Rattus norvegicus [23]): Active; Activity (Rhesus monkey [24]): inactive; clearance [25]: 2 mL/min/kg; fraction unbound [26]: 0.15; Vd [27]: 0.88 L/kg; bioavailability [28]: 100%; Activity (Rattus norvegicus [29]): Active; CLint scaled [30]: < 6.2 mL/min/kg; Activity (Rhesus monkey [31]): Dose-dependent effect; Vd [32]: 1.4 L/kg
COc1ccc(Cc2nc3c(c(CO)nn3[C@@H](C)c3ccc(C(F)(F)F)cc3)c(=O)[nH]2)cc1OC | – | – | – | – | – | – | – | 0.89 nM | 35 | – | – | – | – | 11 | – | –
C[C@@H](c1ccc(C(F)(F)F)cc1)n1nc(CO)c2c(=O)[nH]c(O)nc21 | > 1000 | > 1000 | > 1000 | 1190 | > 1000 | > 1000 | 1.1 | 14 nM | 0.38 | > 1000 | > 1000 | > 1000 | > 1000 | 0.32 | > 1000 | Papp (P-gp [21]): 41 ×10⁻⁶ cm/s
Cc1nc2c(c(CO)nn2[C@H](C)c2ccc(C(F)(F)F)cc2)c(=O)[nH]1 | – | – | – | – | – | – | – | 216 nM | – | – | – | – | – | – | – | –
COc1cc2c(cc1OC)C(=O)C(CC1CCN(Cc3ccccc3)CC1)C2 (stereo not given) | – | – | – | – | – | – | – | – | – | – | – | – | – | – | – | Activity (Rattus norvegicus [33]): Active; Activity (Rhesus monkey [34]): Active
